pIC50: −log10 of the molar value. Calls of active or inactive are those of the source. The rule behind the calls is not given here.
Key:
[1] = Metal chelating activity of the compound assessed as formation of Ca2+ complex by UV-vis spectrometry; format: physicochemical
Candida albicans = experiment: Antifungal activity against Candida albicans up to 200 uM after 24 to 48 hrs by broth microdilution method; format: functional, organism-based
[2] = Metal chelating activity of the compound assessed as formation of Zn2+ complex by UV-vis spectrometry; format: physicochemical
[3] = Metal chelating activity of the compound assessed as formation of Fe3+ complex by UV-vis spectrometry; format: physicochemical
CCRF-CEM [4] = experiment: Induction of apoptosis in human CCRF-CEM cells assessed as apoptotic cells at IC50 after 24 hrs by propidium iodide staining-based flow cytometry; format: functional
Procedure, shortened: (§1)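 Cells were then fixed in 70% ethanol, washed in hypotonic citrate buffer, treated with RNase (50 µg/mL) and stained with propidium iodide. Flow cytometry used a 488 nm laser. Apoptosis was scored as the percentage of particles with propidium content below G0/G1.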

[5] = Metal chelating activity of the compound assessed as formation of Co2+ complex by UV-vis spectrometry; format: physicochemical
[6] = tested on: Staphylococcus haemolyticus; experiment: Antimicrobial activity against methicillin-resistant Staphylococcus haemolyticus A1/16568 up to 200 uM after 24 to 48 hrs by broth microdilution method; format: functional, organism-based
[7] = Cytostatic activity against human HCT116 cells after 72 hrs by MTT assay; format: functional, cell-based; details: HCT-116, 72 h
Procedure, shortened: (§2)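 Cells were seeded at 25,000–30,000 per well and pre-incubated for 24 h at 37°C in 5% CO2. Four-fold compound dilutions were added in duplicate and incubated for 72 h. MTT was added for 1–4 h, and formazan was dissolved in 10% aq SDS (pH 5.5) overnight at 37°C. OD was read at 540 nm. IC50 came from dose-response curves, mean ± SD of eight independent experiments.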

[8] = Metal chelating activity of the compound assessed as formation of Cu2+ complex by UV-vis spectrometry; format: physicochemical
CCRF-CEM [9] = experiment: Cell cycle arrest in human CCRF-CEM cells assessed as accumulation at G0/G1 phase at IC50 after 24 hrs by propidium iodide staining-based flow cytometry; format: functional; procedure, shortened: as §1
[10] = Metal chelating activity of the compound assessed as formation of Fe2+ complex by UV-vis spectrometry; format: physicochemical
Nucleic Acid [11] = experiment: Binding affinity to DNA (unknown origin) assessed as DNA intercalation by UV-visible spectrophotometry in presence of Fe3+; format: nucleic-acid assay
CCRF-CEM [12] = experiment: Cell cycle arrest in human CCRF-CEM cells assessed as accumulation at S phase at 5 times IC50 after 24 hrs by propidium iodide staining-based flow cytometry; format: functional; procedure, shortened: as §1
K562 = experiment: Cytostatic activity against human K562 cells after 72 hrs by MTT assay; format: functional, cell-based; details: K562, 72 h; procedure, shortened: as §2
A549 = experiment: Selectivity index, ratio of IC50 for human MRC5 cells to IC50 for human A549 cells; format: functional
Pichia kudriavzevii = experiment: Antifungal activity against Candida crusei up to 200 uM after 24 to 48 hrs by broth microdilution method; format: functional, organism-based
[13] = Metal chelating activity of the compound assessed as formation of Mn2+ complex by UV-vis spectrometry; format: physicochemical
Pseudomonas aeruginosa = experiment: Antimicrobial activity against multidrug-resistant Pseudomonas aeruginosa A/16575 up to 200 uM after 24 to 48 hrs by broth microdilution method; format: functional, organism-based
Nucleic Acid [14] = experiment: Binding affinity to DNA (unknown origin) assessed as DNA intercalation by UV-visible spectrophotometry in presence of Zn2+; format: nucleic-acid assay
BJ = experiment: Selectivity index, ratio of IC50 for human BJ cells to IC50 for human HCT116 cells; format: functional
CCRF-CEM [15] = experiment: Cell cycle arrest in human CCRF-CEM cells assessed as accumulation at G0/G1 phase at 5 times IC50 after 24 hrs by propidium iodide staining-based flow cytometry; format: functional; procedure, shortened: as §1
CCRF-CEM [16] = experiment: Induction of apoptosis in human CCRF-CEM cells assessed as inhibition of RNA synthesis after 24 hrs by propidium iodide/BrU staining by flow cytometry; format: functional, cell-based

Row | SMILES | Activity [1] | Activity (Candida albicans) | Activity [2] | Activity [3] | Activity (CCRF-CEM [4]) [%] | Activity [5] | Activity [6] | pIC50 [7] | Activity [8] | Activity (CCRF-CEM [9]) [%] | Activity [10] | Activity (Nucleic Acid [11]) | Activity (CCRF-CEM [12]) [%] | pIC50 (K562) | Ratio IC50 (A549) | Activity (Pichia kudriavzevii) | Activity [13] | Activity (Pseudomonas aeruginosa) | Activity (Nucleic Acid [14]) | Ratio IC50 (BJ) | other results
1 | Cc1ccc(O)c(/C=N/NC(=O)c2ccc3c4c(ccc3c2)N2Cc3c(ccc5cc(C(=O)N/N=C/c6cc(C)ccc6O)ccc35)N(C4)C2)c1 | Not Active | inactive | Active | Active | 14.09 | Active | inactive | 6.21 | Active | 40.52 | Not Active | Active | 46.78 | 6.05 | 0.9 | inactive | Not Active | inactive | Active | 0.8 | Activity (CCRF-CEM [15]): 38.43%
2 | O=C(N/N=C/c1cc(F)ccc1O)c1ccc2c3c(ccc2c1)N1Cc2c(ccc4cc(C(=O)N/N=C/c5cc(F)ccc5O)ccc24)N(C3)C1 | Not Active | inactive | Active | Active | 40.42 | Active | inactive | 6.19 | Active | 31.5 | Not Active | Active | 42.41 | 5.64 | 33.6 | inactive | Not Active | inactive | Active | 64.9 | inhibition (CCRF-CEM [16]): Dose-dependent effect; Activity (CCRF-CEM [15]): 41.1%
3 | O=C(NN=C(c1ccccn1)c1ccccn1)c1ccc2c3c(ccc2c1)N1Cc2c(ccc4cc(C(=O)NN=C(c5ccccn5)c5ccccn5)ccc24)N(C3)C1 | Not Active | inactive | Active | Active | 12.04 | Active | inactive | 6.34 | Active | 28.27 | Not Active | Active | 68.14 | 6.19 | 0.8 | inactive | Not Active | inactive | Active | 3.4 | Activity (CCRF-CEM [15]): 3.63%
4 | COc1ccc(O)c(/C=N/NC(=O)c2ccc3c4c(ccc3c2)N2Cc3c(ccc5cc(C(=O)N/N=C/c6cc(OC)ccc6O)ccc35)N(C4)C2)c1 | Not Active | inactive | Active | Active | 12.97 | Active | inactive | 7.30 | Active | 30 | Not Active | Active | 48.55 | 7.10 | 123.2 | inactive | Not Active | inactive | Active | 622.3 | Activity (CCRF-CEM [15]): 39.05%
5 | O=C(N/N=C/c1cc(O)ccc1O)c1ccc2c3c(ccc2c1)N1Cc2c(ccc4cc(C(=O)N/N=C/c5cc(O)ccc5O)ccc24)N(C3)C1 | Not Active | inactive | Active | Active | 3.99 | Active | inactive | 6.41 | Active | 37.38 | Not Active | Active | 58.22 | 6.36 | 20.9 | inactive | Not Active | inactive | Active | 9.1 | Activity (CCRF-CEM [15]): 21.32%
6 | COC(=O)c1ccc(O)c(/C=N/NC(=O)c2ccc3c4c(ccc3c2)N2Cc3c(ccc5cc(C(=O)N/N=C/c6cc(C(=O)OC)ccc6O)ccc35)N(C4)C2)c1 | Not Active | inactive | Active | Active | 12.85 | Active | inactive | 4.99 | Active | 48.63 | Not Active | Active | 55.48 | 5.01 | 7.7 | inactive | Not Active | inactive | Active | 8.9 | Activity (CCRF-CEM [15]): 31.26%
7 | O=C(N/N=C/c1nccc2ccccc12)c1ccc2c3c(ccc2c1)N1Cc2c(ccc4cc(C(=O)N/N=C/c5nccc6ccccc56)ccc24)N(C3)C1 | Not Active | inactive | Active | Active | 8.4 | Active | inactive | 4.75 | Active | 46.09 | Not Active | Active | 39.87 | 6.09 | 5.4 | inactive | Not Active | inactive | Active | 5.7 | inhibition (CCRF-CEM [16]): Dose-dependent effect; Activity (CCRF-CEM [15]): 46.56%
8 | O=C(N/N=C/c1ccccc1O)c1ccc2c3c(ccc2c1)N1Cc2c(ccc4cc(C(=O)N/N=C/c5ccccc5O)ccc24)N(C3)C1 | Not Active | inactive | Active | Active | 18.07 | Active | inactive | 6.41 | Active | 30.6 | Not Active | Active | 37.75 | 6.24 | 0.3 | inactive | Not Active | inactive | Active | 0.8 | Activity (CCRF-CEM [15]): 43.33%

— ChEMBL document CHEMBL3400013, “Synthesis and biological activity evaluation of hydrazone derivatives based on a Tröger's base skeleton” (Bioorg Med Chem, 2015)
